Experimental data collected from several papers.
Protocols differ between the studies behind these lines.
Target: Protein kinase C zeta type (PRKCZ, Homo sapiens, UniProt Q05513)
One construct used (Q05513 1-592): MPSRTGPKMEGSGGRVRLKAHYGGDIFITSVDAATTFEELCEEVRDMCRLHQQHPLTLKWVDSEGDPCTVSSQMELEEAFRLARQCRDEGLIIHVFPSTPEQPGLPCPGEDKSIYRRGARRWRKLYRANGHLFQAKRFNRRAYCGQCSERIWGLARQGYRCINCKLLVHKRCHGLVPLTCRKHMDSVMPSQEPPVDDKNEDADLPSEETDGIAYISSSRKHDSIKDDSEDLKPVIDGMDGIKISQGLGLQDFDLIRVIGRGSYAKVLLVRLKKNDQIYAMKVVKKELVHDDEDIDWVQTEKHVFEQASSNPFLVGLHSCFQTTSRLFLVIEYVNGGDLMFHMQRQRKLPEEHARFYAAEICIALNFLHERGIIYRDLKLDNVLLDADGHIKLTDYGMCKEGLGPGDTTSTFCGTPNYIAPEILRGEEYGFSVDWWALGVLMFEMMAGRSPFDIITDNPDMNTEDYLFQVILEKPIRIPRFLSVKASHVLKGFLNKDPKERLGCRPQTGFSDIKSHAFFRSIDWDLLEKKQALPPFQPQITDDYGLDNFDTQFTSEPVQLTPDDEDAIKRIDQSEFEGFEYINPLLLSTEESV

The ΔTm of `Cn1c2c(c3ccc(Cl)c(Cl)c31)C(C#N)C1(CCOCC1)NC2=O` (centres unmarked) is reported as -0.2 °C (thermal stability; DSF; 10 µM).
With `CC(C)(O)[C@H]1CC[C@H](Nc2ccc3ncc(-c4cccc(C(F)(F)F)c4)n3n2)CC1` the remaining activity was 98% (enzyme activity; inhibitor; 1 µM).
The ΔTm of `Cn1c2c(Cl)c(Cl)ccc2c2cc[nH]c(=O)c21` is reported as 0.4 °C (thermal stability; DSF; 10 µM).
With `C[C@@H](N)[C@H]1CC[C@H](C(=O)Nc2ccncc2)CC1` the inhibition was 7.4% (enzyme activity; inhibitor; TR-FRET; 10 µM).
`N#CCCc1ccc2c(c1)-c1[nH]c3ccc([N+](=O)[O-])cc3c1CC(=O)N2` has a remaining signal of 83.4% (cell-free assay; 0.5 µM).
For `CCN(CC)CCNC(=O)c1c(C)[nH]c(/C=C2\C(=O)Nc3ccc(F)cc32)c1C`, the inhibition was -2% (enzyme activity; inhibitor; 10 µM).
For `c1ccc(CNc2nc(N3CCOc4ccccc43)nc3c2CCCC3)cc1`, the inhibition was 17.3% (target engagement in cells; inhibitor; chemoproteomics; 20 mM).
The ΔTm of `CN1CCC2(CC1)NC(=O)c1c(c3ccc(Cl)c(Cl)c3n1C)C2C#N` (racemic) is reported as 0 °C (thermal stability; DSF; 10 µM).
The activity vs control of `COc1cc(/C=C/C(=O)CC(=O)/C=C/c2ccc(O)c(OC)c2)ccc1O` is reported as 94% (enzyme activity; inhibitor; 1 µM).
`CC(C)c1ccc(NC(=O)c2cccs2)c(-c2nc3ccccc3[nH]c2=O)c1` gave an activity vs control of 97% (enzyme activity; inhibitor; 1 µM).
`Cn1c2c(Cl)c(Cl)ccc2c2cc(N)[nH]c(=O)c21` gave a ΔTm of 0.1 °C (thermal stability; DSF; 10 µM).
With `CCN(CC)c1ccc(C2=NNC(=O)CC2C)cc1[N+](=O)[O-]` (centres unmarked) the remaining activity was 102% (enzyme activity; inhibitor; 10 µM).
For `Oc1cccc(-c2nc(N3CCOCC3)c3oc4ncccc4c3n2)c1`, the remaining activity was 98% (enzyme activity; inhibitor; 10 µM).
`Nc1nc(Nc2ccccc2)sc1C(=O)c1c(F)cccc1F` has a remaining activity of 83% (enzyme activity; inhibitor; 10 µM).
`CCCS(=O)(=O)Nc1ccc(F)c(C(=O)c2c[nH]c3ncc(-c4ccc(Cl)cc4)cc23)c1F` gave an inhibition of under 20% (enzyme activity; inhibitor; 1 µM).
`Cc1cc(NC(=O)c2cccc3cc(-c4cccc5[nH]nc(N)c45)ccc23)ccc1F` has an activity vs control of 99% (enzyme activity; inhibitor; 0.1 µM).
`O=C(Nc1cnn(-c2csc(C(=O)NC3COC3)c2)c1)Nc1ccccc1Cl` gave a remaining activity of 105% (enzyme activity; inhibitor; 5 µM).
